Compound activity as filed in PubChem.
Shown are actives, neighbours in structure and some others; about 2.5% of the full set was active somewhere.
NTR1 agonist: activates human neurotensin receptor 1; activation, % at 20 µM; P30989; NTR1-U2OS beta-arrestin-GFP spot imaging, agonist mode; AID 493036; actives 0.17% (n = 330,000);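 active = activation at or above 40% of the spot to cytoplasm intensity ratio, with at least 20 cells analyzed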
MC4R barr agon: human MC4R agonism via beta-arrestin; P32245; activation, % at 8.9 µM; actives 0.98% (n = 360,000); U2OS MC4R beta-arrestin complementation, luminescence; percent of melanotan II response, DMSO zero;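 active = activation above a per-plate cutoff, the mean activation of sample wells on that plate plus 3 SD, cut at about 8% in these data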
Target sequence (P32245 whole entry, looked up): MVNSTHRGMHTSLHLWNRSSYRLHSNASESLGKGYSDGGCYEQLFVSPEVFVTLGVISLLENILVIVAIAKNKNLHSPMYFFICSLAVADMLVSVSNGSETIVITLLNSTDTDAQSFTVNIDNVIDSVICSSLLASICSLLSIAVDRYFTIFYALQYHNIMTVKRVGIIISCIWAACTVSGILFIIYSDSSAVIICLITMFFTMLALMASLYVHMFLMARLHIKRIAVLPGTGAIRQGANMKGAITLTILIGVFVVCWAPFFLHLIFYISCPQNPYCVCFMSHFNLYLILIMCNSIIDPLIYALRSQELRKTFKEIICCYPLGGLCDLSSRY
PG9 Ab binder: binds the HIV-1 gp120 antibody PG9. TR-FRET gp120-PG9 antibody binding. inhibition, % at 6.7 µM. actives 0.43% (n = 360,000). AID 624416; in the data active = inhibition above about 8.5%
NR1D1 modulator: Rev-erb alpha (human) modulation; activity, % at 10 µM; AID 1259318; Rev-erbα–FITC-DNA binding, fluorescence polarization, 90 min; P20393; actives 0.79% (n = 370,000);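 active = activity above about 14%, limit read from the data; passing the limit was not always enough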
MC4R antag cAMP: antagonists of human melanocortin 4 receptor (MC4R); AID 540295; inhibition, % at 6.5 µM; P32245; actives 0.48% (n = 360,000); MC4R-expressing cells, MTII-stimulated cAMP, LANCE TR-FRET;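 active = inhibition above its plate's cutoff, the mean of tested wells on that plate plus 3 SD, cut at about 29% in these data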
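Assay system: U2OS-MC4R stable cell line; Also added: Melanotan II; Technique: Eu-cAMP/anti-cAMP TR-FRET, emission 671 nm; Times: 30-min compound, 1-h challenge, 1-h detection, room temperature.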
MC4R barr conf: human MC4R beta-arrestin agonism confirmation; shares compounds with MC4R barr agon; U2OS MC4R beta-arrestin recruitment, luminescence; scaled DMSO 0%, Melanotan II 100%; activation, % at 8.9 µM; actives 31% (n = 2,400); AID 602192;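 active = mean activation across replicates above the hit cutoff set in the earlier primary screen, cut at about 8% in these data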
MOR-DOR barr ag: activates mu-delta opioid heterodimer, MC4R agonist counter-screen; shares compounds with MC4R barr agon; U2OS PathHunter beta-arrestin, beta-gal luminescence; percent of deltorphin B response, DMSO zero; activation, % at 9.2 µM; actives 5.8% (n = 2,400);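 active = mean activation across replicates exceeds the hit threshold derived in the earlier primary screen, cut at about 18% in these data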
A number is an active result; n = inactive; x = no result given.

SMILES	NTR1 agonist	MC4R barr agon	PG9 Ab binder	NR1D1 modulator	MC4R antag cAMP	MC4R barr conf	MOR-DOR barr ag
CCOC(=O)CC[C@H]1CC[C@]2(CCCN(C(=O)c3ccccc3)C2)O1	x	x	x	n	x	x	x
COC(=O)[C@]12C[C@H](CC(=O)NCc3cccc(C(F)(F)F)c3)C(=O)N(Cc3ccco3)C1=C[C@H](C1CCCC1)O[C@@H]2C	x	x	x	n	x	x	x
OC(c1cc(F)cc(Cl)c1)c1ncc(-c2ccc(Cl)cc2)[nH]1 (stereo unspecified)	x	9.8	n	n	n	n	n
COC(=O)c1cc(-c2ccc(Cl)s2)c(=O)n2c1CCC2	x	x	x	n	x	x	x
C[C@@H]1CCN(C2CC2)S(=O)(=O)c2ccc(N3CC[C@@H](O)C3)cc2O1	x	x	x	n	x	x	x
Cc1ccc(NC(=O)OC2CC3CC2[C@H]2CCCCN2C3)cc1 (stereo partly specified)	x	x	x	n	x	x	x
Oc1ccc(/C=N/N2CCN(C3c4ccccc4-c4ccccc43)CC2)cc1O	n	28	n	n	n	13	n
CCOC(=O)c1ccc(Oc2cn[nH]c2-c2ccc(O)cc2O)cc1	n	n	n	n	n	x	x
COc1ccc2oc(C(=O)OCC(=O)Nc3ccccc3OC)c(C)c2c1	n	14	x	x	n	n	n
O=C(COC(=O)c1ccc(S(=O)(=O)N2CCCCC2)cc1)Nc1ccccc1Cl	n	23	n	n	n	n	n
COc1ccc(CCn2c(C)cc(C(=O)CSc3nnnn3-c3ccccc3)c2C)cc1OC	n	17	n	n	n	n	n
COc1ccc(C2C(C(=O)Nc3cc(Cl)ccc3F)CCC(=O)N2c2ccc(OC)cc2)cc1 (stereo unspecified)	x	x	x	n	x	x	x
O=C(Cc1cccs1)NC1CCCCN(Cc2ccc(Cl)cc2)C1=O (stereo unspecified)	x	x	x	n	x	x	x
O=C(CCn1nnc2ccccc21)N1CCN(c2cccc(C(F)(F)F)c2)CC1	x	x	x	n	x	x	x
CCn1c(SCC(=O)Nc2ccccc2-c2ccccc2)nnc1-c1ccc(Cl)cc1	x	x	x	n	x	x	x
COc1ccc(NC(=O)COC(=O)CNS(=O)(=O)c2ccc(C)cc2)c(OC)c1	n	n	n	n	n	x	x
OC1(c2cccc(C(F)(F)F)c2)CCN(c2ncnc3c2[nH]c2ccccc23)CC1	n	11	n	n	n	n	n
O=C(CCN1C(=O)/C(=C/c2ccc(Cl)cc2)SC1=S)NC1C=CS(=O)(=O)C1 (stereo unspecified)	n	n	n	n	n	x	x
Cc1cccc(OCC(=O)NNC(=O)Nc2cccc(Cl)c2)c1C	n	10	n	n	n	n	n
Brc1ccc(-c2csc(N3CCC(c4nn[nH]n4)CC3)n2)cc1	x	x	x	n	x	x	x
CCOC(=O)c1oc2ccccc2c1NC(=O)COc1ccc(F)cc1	n	36.9	x	n	n	25.1	21.5
CCOc1ccc(C(=O)CSc2nnc(SCc3ccc(Cl)cc3)s2)cc1	x	x	x	n	x	x	x
Cc1cc(NC(=O)c2c(Cl)cccc2Cl)no1	n	n	n	n	n	x	x
Cc1ccc(NC(=O)C2C3/C=C\CCCCC32)cc1C (stereo unspecified)	n	19	n	n	n	n	n
O=c1oc2ccccc2cc1-c1cn2ccccc2n1	n	11.1	n	n	n	n	n
SMILES	NTR1 agonist	MC4R barr agon	PG9 Ab binder	NR1D1 modulator	MC4R antag cAMP	MC4R barr conf	MOR-DOR barr ag
CO[C@H]([C@H](C)/C=C/N(C)C=O)[C@@H](C)C(=O)CC[C@H](C)[C@H](O)[C@H](C)[C@H]1OC(=O)/C=C/C(C)=C/C[C@H](O)C[C@@H]2C=CC[C@@H](C[C@H](OC)[C@@]3(CO3)[C@@H](OC)C[C@@H](OC)[C@@H]1C)O2	x	x	x	n	x	x	x
Cc1ccc(N=Nc2ccc(O)c3ncccc23)cc1	x	11	n	n	n	n	n
Cc1ccccc1C(=O)NC(=S)NCC1CCCO1 (stereo unspecified)	n	n	n	n	n	x	x
CCCc1cc(-c2[nH]ncc2-c2ccc3c(c2)OCCCO3)c(O)cc1O	44	12	n	n	n	11	n
CCc1ccc(NC(=O)c2ccc3c(c2)C(=O)N(Cc2ccco2)C3=O)cc1	n	11	n	n	n	n	n
CCc1ccn2cc(-c3cc(-c4ccccc4)no3)nc2c1	n	n	n	n	n	x	x
Cc1c(P(=S)(c2ccccc2)c2ccccc2)[n+]2ccccc2n1C/C=C/c1ccccc1	x	15	n	n	n	n	37
CC(C)(C)NC(=O)c1nn2c(C(F)(F)F)cc(-c3ccccc3)nc2c1Br	n	n	n	n	n	x	x
COC(=O)C1=C(C)N(Cc2cccc(C(F)(F)F)c2)C(=NCc2cc(OC)c(OC)c(OC)c2)NC1c1cccc(F)c1 (stereo unspecified)	x	x	n	n	x	x	x
CCCCCCCCN1C(=O)[C@@H](CC(=O)NCC2CCCCC2)C[C@@]2(C(=O)OC)C1=C[C@H](C(C)(C)C)O[C@@H]2C	x	x	n	n	x	x	x
COc1ccccc1C(=O)NC(=S)Nc1ccc(NC(=O)c2cccs2)cc1	n	26.8	n	n	n	n	n
COC(CNC(=O)[C@H](Cc1c[nH]c2ccccc12)NC1(C(=O)NC2CCCCC2)CCCCC1)OC	x	x	x	n	x	x	x
CCN(CC(=O)NCc1ccc(Cl)cc1)C(=O)c1cnc(Cl)c(Cl)c1	n	n	n	n	n	x	x
COc1ccccc1OCC(=O)Nc1cccc(-c2nc3ccccc3o2)c1	n	15	n	n	n	n	n
COc1ccccc1-c1cn[nH]c1-c1ccc(OCc2ccc([N+](=O)[O-])cc2)cc1O	n	15.3	n	n	n	n	n
CCn1c2ccccc2c2cc(NC(=O)CSc3nnc(-c4ccc(OC)c(OC)c4)n3N)ccc21	n	n	n	n	n	x	x
O=C(N/N=C/c1cccc(OCc2ccccc2)c1)c1ccc(Br)cc1	n	17	n	n	n	n	n
CCOc1ccc(C(=O)OCC(=O)Nc2ccc(SC(F)F)cc2)cc1OCC	n	19	n	n	n	n	n
Nc1nc(CCl)nc(N(c2ccccc2)c2ccccc2)n1	n	18	n	n	n	13	31
Cc1cc(C)cc(OCC(=O)Nc2nc(-c3ccccn3)cs2)c1	n	12	n	n	n	n	n
Cc1ccc(/C=C/C(=O)Nc2cc(C)on2)cc1	n	19	n	n	n	n	n
CCOC(=O)c1cccc(NC(=O)CSc2nnc(COc3ccccc3C)o2)c1	n	11.1	n	n	n	n	n
Cc1ccc(/C=C2\SC(=S)N(Cc3ccccc3)C2=O)o1	n	n	n	n	n	x	x
COc1ccc(-c2cnc3c(NC=O)cc(-c4cc(OC)c(OC)c(OC)c4)cn23)cc1OC	x	30	n	n	n	13	n
COc1ccc2cc3cc(C(=O)NCc4cccs4)oc3nc2c1	n	11	n	x	n	n	n
